ChEMBL document CHEMBL4265908, “Structure-activity and structure-property relationships of novel Nrf2 activators with a 1,2,4-oxadiazole core and their therapeutic effects on acetaminophen (APAP)-induced acute liver injury” (Eur J Med Chem, 2018)
≈ marks a conversion by molar mass, not a printed value. Calls of active or inactive are those of the source. The calls are words filed in the database; no cut-off is given here.

What was measured:
[1] = test system: HepG2; test: Cytotoxicity against human HepG2 cells at 80 uM after 24 hrs by MTT assay; format: cell-based; conditions: hepg2, 24 h
[2] = target: T1, Nuclear factor erythroid 2-related factor 2 (Homo sapiens) (UniProt Q16236); test: Activation of Nrf2 in human HepG2-ARE-C8 cells assessed as induction of ARE-mediated luciferase activity at 1 uM after 24 hrs by luciferase reporter gene assay relative to control; format: cell-based
T1 sequence (whole entry): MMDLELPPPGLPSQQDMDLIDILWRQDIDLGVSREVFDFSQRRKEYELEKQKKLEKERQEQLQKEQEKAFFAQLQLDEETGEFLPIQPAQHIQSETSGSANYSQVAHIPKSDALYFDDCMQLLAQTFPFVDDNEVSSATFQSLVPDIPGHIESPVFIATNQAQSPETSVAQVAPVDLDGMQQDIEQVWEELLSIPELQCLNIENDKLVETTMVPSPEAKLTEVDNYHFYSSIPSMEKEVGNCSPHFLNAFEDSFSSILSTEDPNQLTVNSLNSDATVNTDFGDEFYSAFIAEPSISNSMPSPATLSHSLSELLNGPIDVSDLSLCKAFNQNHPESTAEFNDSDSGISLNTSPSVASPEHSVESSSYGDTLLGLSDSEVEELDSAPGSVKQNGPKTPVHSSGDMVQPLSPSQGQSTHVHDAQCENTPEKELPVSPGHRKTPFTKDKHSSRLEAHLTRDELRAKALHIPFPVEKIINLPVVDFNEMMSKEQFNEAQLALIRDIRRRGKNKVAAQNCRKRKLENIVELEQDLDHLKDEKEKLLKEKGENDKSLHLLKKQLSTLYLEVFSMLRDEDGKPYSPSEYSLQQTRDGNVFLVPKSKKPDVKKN
In short: (§1)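 HepG2-ARE-C8 cells stably carrying ARE-luciferase, grown in DMEM with 10% FBS at 37 °C and 5% CO2. Seeded at 5 × 10^4 cells/well, left overnight, then given compound diluted from a 10 mM DMSO stock for 24 h. Cells lysed and luciferase read as RLU. Inductivity = (RLUtest − RLUblank)/(RLUcontrol − RLUblank), with DMSO as control. Mean ± SEM of three experiments.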

[3] = target: T1, Nuclear factor erythroid 2-related factor 2 (Homo sapiens); test: Activation of Nrf2 in human HepG2-ARE-C8 cells assessed as induction of ARE-mediated luciferase activity at 80 uM after 24 hrs by luciferase reporter gene assay relative to control; format: cell-based; in short: as §1
[4] = test system: L02; test: Cytotoxicity against human LO2 cells up to 160 uM after 24 hrs by MTT assay; format: cell-based; conditions: l02, 24 h
In short: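 LO2 cells plated for 12 h, then treated for 24 h with 0, 0.2, 2, 20, 40, 80 or 160 μM compound diluted in medium from a DMSO stock. MTT (5 mg/mL stock) added for 4 h, formazan dissolved in DMSO, A570 read. Viability computed from OD relative to DMSO control and blank. Mean ± SD of three experiments.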

[5] = target: T1, Nuclear factor erythroid 2-related factor 2 (Homo sapiens); test: Activation of Nrf2 in human LO2 cells assessed as increase in HO-1 mRNA expression level by qRT-PCR analysis; format: cell-based
In short: (§2)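 LO2 cells in DMEM with 10% FBS were exposed to 0, 2.5, 5, 10, 20 or 40 μM compound for 12 h. Transcripts measured by qRT-PCR: 40 cycles of 95 °C for 5 s and 60 °C for 30 s. Normalized to GAPDH and expressed as fold over the untreated control. Mean ± SD, n = 3.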

[6] = target: T1, Nuclear factor erythroid 2-related factor 2 (Homo sapiens); test: Activation of Nrf2 in human LO2 cells assessed as increase in GCLM mRNA expression level by qRT-PCR analysis; format: cell-based; in short: as §2
[7] = target: T1, Nuclear factor erythroid 2-related factor 2 (Homo sapiens); test: Induction of Nrf2 nuclear translocation in human LO2 cells assessed as Nrf2 binding to antioxidant response element after 12 hrs by DAPI staining based immunofluorescence assay; format: cell-based
In short: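 LO2 cells grown on coverslips for 24 h, then treated 12 h with compound (5 or 20 μM); 80 μM tBHQ served as reference. Cells fixed, probed with anti-Nrf2 and a DyLight 488 anti-rabbit secondary, nuclei stained with DAPI. Imaged by confocal microscopy.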

[8] = test system: L02; test: Hepatoprotective activity against APAP-induced cell injury in human LO2 cells assessed as increase in cell viability at 20 uM pretreated for 24 hrs followed by APAP treatment measured after 24 hrs by MTT assay; format: functional
In short: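 LO2 cells plated for 12 h and pretreated for 24 h with 5, 10 or 20 μM compound. One arm was first transfected with 50 nM Nrf2 siRNA before receiving 20 μM compound. Medium then replaced with medium containing 8 mM APAP for 24 h. Viability by MTT at A570. Mean ± SD of three experiments.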

[9] = Lipophilicity, log D of the compound at pH 7.4 by potentiometric titration method; format: physicochemical; conditions: buffer
In short: (§3)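 Intrinsic aqueous solubility and logD at pH 7.4 determined by Avdeef-Bucher potentiometric titration on a pION Gemini Profiler.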

[10] = Intrinsic aqueous solubility of the compound by potentiometric titration method; format: physicochemical; in short: as §3
[11] = test system: Mus musculus; test: Hepatoprotective activity against APAP-induced liver injury in C57BL/6 mouse assessed as reduction in serum AST levels administered ip for 7 consecutive days followed by APAP challenge 1 hr post last compound dose and measured after 24 hrs; format: functional, organism-based
In short: (§4)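 Female C57BL/6 mice (20–25 g, n = 10/group) received 10, 50 or 100 mg/kg/day ip in saline for 7 days. One hour after the last dose they received APAP 300 mg/kg in saline. Killed 24 h later. Serum ALT/AST by kit. Liver homogenates (pH 7.0 phosphate) used for GSH (A420, μmol/g protein), GST (A412, U/mg protein) and SOD. Liver also analyzed by western blot (β-actin normalized), qRT-PCR (GAPDH normalized) and H&E.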

[12] = test system: Mus musculus; test: In vivo activation of Nrf2 in APAP-induced liver injury in C57BL/6 mouse assessed as increase in Nrf2 protein expression level at 10 to 100 mg/kg, ip administered for 7 consecutive days followed by APAP challenge 1 hr post last compound dose and measured after 24 hrs by Western blot analysis; format: functional, organism-based; in short: as §4
[13] = test system: Mus musculus; test: In vivo activation of Nrf2 in APAP-induced liver injury in C57BL/6 mouse assessed as increase in NQO1 protein expression level at 10 to 100 mg/kg, ip administered for 7 consecutive days followed by APAP challenge 1 hr post last compound dose and measured after 24 hrs by Western blot analysis; format: functional, organism-based; in short: as §4
[14] = test system: Mus musculus; test: Hepatoprotective activity against APAP-induced liver injury in C57BL/6 mouse assessed as increase in GSH levels administered ip for 7 consecutive days followed by APAP challenge 1 hr post last compound dose and measured after 24 hrs; format: functional, organism-based; in short: as §4
[15] = test system: Mus musculus; test: Hepatoprotective activity against APAP-induced liver injury in C57BL/6 mouse assessed as increase in GST levels administered ip for 7 consecutive days followed by APAP challenge 1 hr post last compound dose and measured after 24 hrs; format: functional, organism-based; in short: as §4
[16] = test system: Mus musculus; test: Hepatoprotective activity against APAP-induced liver injury in C57BL/6 mouse assessed as increase in SOD levels administered ip for 7 consecutive days followed by APAP challenge 1 hr post last compound dose and measured after 24 hrs by NBT assay; format: functional, organism-based; in short: as §4

Activity [2]: 16.1
Activity [3]: 59.5
Activity [5]: Dose-dependent effect
Activity [6]: Dose-dependent effect
Activity [7]: Dose-dependent effect
logD [9]: 3.07
solubility [10]: 250 µM (≈ 68.3 µg/mL)
SMILES: Cc1ccc(-c2noc(-c3ccc(F)c(F)c3)n2)cn1
Activity [1]: Non-Toxic
Activity [4]: <= 7%
Activity [8]: 80%
Activity [11]: Dose-dependent effect
Activity [12]: Active
Activity [13]: Active
Activity [14]: Dose-dependent effect
Activity [15]: Dose-dependent effect
Activity [16]: Dose-dependent effect
